Measurements reported in ChEMBL document CHEMBL4330067, “Synthesis and mechanistic studies of diketo acids and their bioisosteres as potential antibacterial agents” (Eur J Med Chem, 2019).
In brackets after ≈: the same amount, converted by molar mass.

Key:
[1] = Inhibition of human methionine aminopeptidase 1B using Met-AMC as substrate by Dixon method
Procedure, shortened: (§1)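 Purified MetAP at 4 µM in 50 mM HEPES with 150 mM KCl and CoCl2 at 3 molar equivalents of enzyme. pH 7.5 for SpMetAP1a and EfMetAP1a, pH 8.0 for HsMetAP1b. Substrate L-Met-AMC at 50, 100 and 150 µM. Compounds (10 mM DMSO stocks) tested over 1 to 120 µM for % inhibition; Ki by Dixon method.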

Salmonella typhimurium = experiment: Antibacterial activity against Salmonella typhimurium MTCC 3224 after 24 hrs by broth dilution assay; format: functional, Salmonella enterica subsp. enterica serovar Typhimurium; settings: Salmonella enterica, MTCC 3224, 24 h
Procedure, shortened: (§2)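 Broth dilution per NCCLS in nutrient broth, serial dilutions 1000 to 7.8 µg/mL, DMSO below 4% final. Inoculum approx. 2.5×10⁶ cells/mL, 37 °C with shaking at 150 rpm for 24 h. MIC taken as the lowest concentration with no visible growth. Ciprofloxacin served as positive control.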

Streptococcus pneumoniae [2] = experiment: Inhibition of Streptococcus pneumoniae methionine aminopeptidase 1A at 100 uM using Met-AMC as substrate relative to control; procedure, shortened: as §1
Klebsiella pneumoniae = experiment: Antibacterial activity against Klebsiella pneumoniae ATCC 700603 after 24 hrs by broth dilution assay; format: functional; settings: Klebsiella pneumoniae, 700603, 24 h; procedure, shortened: as §2
[3] = test system: Mycobacterium tuberculosis; experiment: Inhibition of Mycobacterium tuberculosis methionine aminopeptidase 1C at 100 uM using Met-AMC as substrate relative to control
Procedure, shortened: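 Purified MtMetAP1c (4 µM) in 50 mM Hepes pH 7.5 with 150 mM KCl and CoCl2 at three molar equivalents of enzyme. Substrate was L-Met-AMC at 50, 100 or 150 µM. Compounds came from 10 mM DMSO stocks. Percent inhibition was taken against the uninhibited control.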

Enterococcus faecalis [4] = experiment: Inhibition of Enterococcus faecalis methionine aminopeptidase 1A at 100 uM using Met-AMC as substrate relative to control; procedure, shortened: as §1
[5] = Inhibition of Mycobacterium tuberculosis methionine aminopeptidase 1C using Met-AMC as substrate by Dixon method
Homo sapiens = species on record: Homo sapiens; experiment: Inhibition of human methionine aminopeptidase 1B at 100 uM using Met-AMC as substrate relative to control; procedure, shortened: as §1
Escherichia coli = experiment: Antibacterial activity against Escherichia coli ATCC 25922 after 24 hrs by broth dilution assay; format: functional; settings: ATCC 25922, 24 h; procedure, shortened: as §2
Enterococcus faecalis [6] = experiment: Antibacterial activity against Enterococcus faecalis MTCC 439 after 24 hrs by broth dilution assay; format: functional; settings: MTCC 439, 24 h; procedure, shortened: as §2
Streptococcus pneumoniae [7] = experiment: Antibacterial activity against Streptococcus pneumoniae MTCC 655 after 24 hrs by broth dilution assay; format: functional; settings: MTCC 655, 24 h; procedure, shortened: as §2
Pseudomonas aeruginosa = experiment: Antibacterial activity against Pseudomonas aeruginosa MTCC 2453 after 24 hrs by broth dilution assay; format: functional; settings: MTCC 2453, 24 h; procedure, shortened: as §2
[8] = Inhibition of Streptococcus pneumoniae methionine aminopeptidase 1A using Met-AMC as substrate by Dixon method; procedure, shortened: as §1
[9] = Inhibition of Enterococcus faecalis methionine aminopeptidase 1A using Met-AMC as substrate by Dixon method; procedure, shortened: as §1

Compound | Ki [1] [µM] | MIC (Salmonella typhimurium) [µg/mL] | inhibition (Streptococcus pneumoniae [2]) [%] | MIC (Klebsiella pneumoniae) [µg/mL] | inhibition [3] [%] | inhibition (Enterococcus faecalis [4]) [%] | Ki [5] [µM] | inhibition (Homo sapiens) [%] | MIC (Escherichia coli) [µg/mL] | MIC (Enterococcus faecalis [6]) [µg/mL] | MIC (Streptococcus pneumoniae [7]) [µg/mL] | MIC (Pseudomonas aeruginosa) [µg/mL] | Ki [8] [µM] | Ki [9] [µM]
CCOC(=O)c1cc(-c2ccc(Cl)cc2)no1 | 160 | > 1000 | 40.3 | 1000 (≈ 3970 µM) | 47.4 | 19.4 | 152 | 66.3 | 500 (≈ 1990 µM) | 500 (≈ 1990 µM) | 1000 (≈ 3970 µM) | 500 (≈ 1990 µM) | – | –
Cc1c(-c2cc(C(=O)N[C@H](C)C(=O)O)on2)oc2ccc(Br)cc12 | 3.11 | 500 (≈ 1270 µM) | 42.8 | > 1000 | 33.2 | 34.6 | – | 93.4 | 500 (≈ 1270 µM) | 125 (≈ 318 µM) | 250 (≈ 636 µM) | 1000 (≈ 2540 µM) | – | –
COC(=O)[C@@H](C)NC(=O)c1cc(-c2oc3ccc(Br)cc3c2C)no1 | – | – | 36.5 | – | – | 18.8 | – | 45.1 | – | – | – | – | – | –
Cc1c(-c2cc(C(=O)O)on2)oc2ccc(Br)cc12 | – | – | 43.2 | – | 39.1 | 40.3 | – | 47.3 | – | – | – | – | – | –
CCOC(=O)c1cc(-c2ccccc2C)no1 | 123 | – | 41.4 | – | 47.1 | 27.6 | – | 48.9 | – | – | – | – | – | –
CCOC(=O)/C(O)=C/C(=O)c1ccc(Cl)cc1 | 56.1 | 500 (≈ 1960 µM) | 55.3 | > 1000 | 70.5 | 27.3 | 39.5 | 61 | 500 (≈ 1960 µM) | 250 (≈ 982 µM) | 500 (≈ 1960 µM) | 500 (≈ 1960 µM) | 62.6 | –
C[C@@H](NC(=O)c1cc(-c2ccc(Cl)cc2)no1)C(=O)O | – | – | 43.7 | – | 51.7 | 23.6 | 94.6 | 47.2 | – | – | – | – | – | –
O=C(O)c1cc(-c2ccc(Cl)cc2)no1 | – | – | 39.7 | – | 58.2 | 20 | 71.8 | 43.9 | – | – | – | – | – | –
COC(=O)[C@@H](C)NC(=O)c1cc(-c2ccccc2C)no1 | 137 | – | 37 | – | 45.9 | 24.9 | – | 51.1 | – | – | – | – | – | –
Cc1ccccc1C(=O)/C=C(\O)C(=O)N[C@H](C)C(=O)O | 54 | 1000 (≈ 3610 µM) | 58 | 1000 (≈ 3610 µM) | 47.7 | 63.2 | – | 59.2 | 1000 (≈ 3610 µM) | 500 (≈ 1800 µM) | 500 (≈ 1800 µM) | 1000 (≈ 3610 µM) | 59.9 | 64
Cc1ccccc1-c1cc(C(=O)N[C@H](C)C(=O)O)on1 | 86.9 | – | 44.6 | – | 40.9 | 43.4 | – | 50.2 | – | – | – | – | – | –
CCOC(=O)/C(O)=C/C(=O)c1oc2ccc(Br)cc2c1C | 19.8 | 1000 (≈ 2830 µM) | 73 | 500 (≈ 1420 µM) | 91.6 | 93.3 | 18.2 | 86 | 250 (≈ 708 µM) | 250 (≈ 708 µM) | 250 (≈ 708 µM) | 1000 (≈ 2830 µM) | 68.2 | 10.8
CCOC(=O)/C(O)=C/C(=O)c1ccccc1C | 74.3 | 1000 (≈ 4270 µM) | 50.3 | 1000 (≈ 4270 µM) | 55.8 | 43.5 | 36.7 | 61.4 | 250 (≈ 1070 µM) | 250 (≈ 1070 µM) | 250 (≈ 1070 µM) | 1000 (≈ 4270 µM) | 98.5 | –
Cc1ccccc1-c1cc(C(=O)O)on1 | 104 | – | 42.4 | – | 43.7 | 32 | – | 49 | – | – | – | – | – | –
COC(=O)[C@@H](C)NC(=O)/C(O)=C/C(=O)c1ccccc1C | 113 | 1000 (≈ 3430 µM) | 57 | 1000 (≈ 3430 µM) | 67.1 | 59.6 | 32.6 | 51.9 | 1000 (≈ 3430 µM) | 500 (≈ 1720 µM) | 125 (≈ 429 µM) | 1000 (≈ 3430 µM) | 51.9 | 60.4
COC(=O)[C@@H](C)NC(=O)c1cc(-c2ccc(Cl)cc2)no1 | – | – | 43.8 | – | 53.2 | 15.4 | 134 | 43.1 | – | – | – | – | – | –
Cc1ccccc1C(=O)/C=C(\O)C(=O)O | 73.8 | 1000 (≈ 4850 µM) | 62.8 | 1000 (≈ 4850 µM) | 65.7 | 54.7 | 37.5 | 52.3 | 250 (≈ 1210 µM) | 500 (≈ 2420 µM) | 500 (≈ 2420 µM) | 1000 (≈ 4850 µM) | 87.5 | 62.6
CCOC(=O)c1cc(-c2oc3ccc(Br)cc3c2C)no1 | – | – | 40.6 | – | 41.3 | 21.1 | – | 43.6 | – | – | – | – | – | –
Cc1c(C(=O)/C=C(\O)C(=O)O)oc2ccc(Br)cc12 | 32.7 | 500 (≈ 1540 µM) | 93.4 | 1000 (≈ 3080 µM) | 93.5 | 91.9 | 26.3 | 88.2 | 1000 (≈ 3080 µM) | 62.5 (≈ 192 µM) | 62.5 (≈ 192 µM) | 125 (≈ 384 µM) | 27.5 | 17.7
